≈ marks a conversion by molar mass, not a printed value.
Key:
[1] = test system: Staphylococcus aureus; experiment: Antibacterial activity against methicillin-resistant Staphylococcus aureus BAA-1707 incubated for 16 to 18 hrs by broth microdilution method; assay type: functional
[2] = test system: Staphylococcus aureus; experiment: Antibacterial activity against methicillin-resistant Staphylococcus aureus clinical isolate 2 incubated for 16 hrs by broth microdilution method in presence of Cu2+; assay type: functional; conditions: isolate 2, 16 h
[3] = test system: Staphylococcus aureus; experiment: Antibiofilm activity against methicillin-resistant Staphylococcus aureus isolate 2 assessed as biofilm eradication incubated for 24 hrs by CBD assay; assay type: functional; conditions: for MBC: Staphylococcus aureus, isolate 2, 24 h
In short: (§1)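 Calgary Biofilm Device: pegs inoculated with mid-log culture diluted 1,000-fold in TSB + 0.5% glucose, 24 h 37 °C; washed pegs challenged with 2-fold dilutions 24 h 37 °C; pegs moved to fresh TSBG 24 h; MBEC = lowest concentration leaving no turbidity; 2–6 independent experiments.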

[4] = test system: Staphylococcus epidermidis; experiment: Antibacterial activity against methicillin-resistant Staphylococcus epidermidis ATCC 35984 incubated for 16 to 18 hrs by broth microdilution method; assay type: functional
[5] = test system: Staphylococcus epidermidis; experiment: Antibacterial activity against Staphylococcus epidermidis ATCC 12228 incubated for 16 to 18 hrs by broth microdilution method; assay type: functional
[6] = test system: Staphylococcus aureus; experiment: Antibacterial activity against methicillin-resistant Staphylococcus aureus clinical isolate 2 incubated for 16 hrs by broth microdilution method; assay type: functional; conditions: isolate 2, 16 h
[7] = test system: Staphylococcus aureus; experiment: Antibiofilm activity against methicillin-resistant Staphylococcus aureus BAA-1707 assessed as biofilm eradication incubated for 24 hrs by CBD assay; assay type: functional; conditions: for MBC: Staphylococcus aureus, BAA-1707, 24 h; in short: as §1
[8] = test system: Staphylococcus aureus; experiment: Antibacterial activity against methicillin-resistant Staphylococcus aureus clinical isolate 2 incubated for 16 hrs by broth microdilution method in presence of Fe2+; assay type: functional; conditions: isolate 2, 16 h
[9] = test system: Staphylococcus aureus; experiment: Antibacterial activity against methicillin-resistant Staphylococcus aureus BAA-44 incubated for 16 to 18 hrs by broth microdilution method; assay type: functional
[10] = test system: Staphylococcus epidermidis; experiment: Antibacterial activity against Staphylococcus epidermidis ATCC 12228 incubated for 16 to 20 hrs by broth microdilution method; assay type: functional
[11] = test system: Staphylococcus aureus; experiment: Antibacterial activity against Staphylococcus aureus ATCC 25923 incubated for 16 to 20 hrs by broth microdilution method; assay type: functional
[12] = test system: Staphylococcus epidermidis; experiment: Antibacterial activity against methicillin-resistant Staphylococcus epidermidis ATCC 35984 assessed as biofilm eradication incubated for 24 hrs by CBD assay; assay type: functional; conditions: for MBC: Staphylococcus epidermidis, ATCC 35984, 24 h; in short: as §1
[13] = test system: Staphylococcus aureus; experiment: Antibacterial activity against methicillin-resistant Staphylococcus aureus clinical isolate 2 incubated for 16 to 18 hrs by broth microdilution method; assay type: functional
[14] = test system: Staphylococcus aureus; experiment: Ratio of MBEC to MBC for methicillin-resistant Staphylococcus aureus clinical isolate 2 biofilm eradication; assay type: functional
In short: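 From the same CBD challenge plate, MBC taken by subculturing 20 µL into 180 µL TSBG overnight at 37 °C (no turbidity); MBEC from recovered pegs in fresh TSBG 24 h; ratio MBEC:MBC against MRSA-2.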

[15] = Induction of hemolysis in human RBC at 200 uM incubated for 1 hr; assay type: cell-based, Erythrocyte; conditions: red blood cells, read-out: Activity
In short: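 Human RBCs (EDTA), washed three times in Tris-buffered saline pH 7.2; 2% hRBC with compound at final 200 µM, 1 h 37 °C; supernatant OD405; % hemolysis relative to DMSO (0%) and Triton X (100%).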

[16] = test system: Enterococcus faecium; experiment: Antibacterial activity against vancomycin-resistant Enterococcus faecium ATCC 700221 incubated for 16 to 18 hrs by broth microdilution method; assay type: functional
[17] = test system: Staphylococcus aureus; experiment: Ratio of MIC for methicillin-resistant Staphylococcus aureus clinical isolate 2 in absence and presence of Cu2+; assay type: functional
[18] = Aqueous solubility of compound in media after 16 hrs; assay type: physicochemical
[19] = test system: Enterococcus faecium; experiment: Antibiofilm activity against […]-resistant Enterococcus faecium ATCC 700221 assessed as biofilm eradication incubated for 24 hrs by CBD assay; assay type: functional; conditions: for MBC: Enterococcus faecium, ATCC 700221, 24 h; in short: as §1
[20] = Dissociation constant, pKa of compound; assay type: physicochemical
[21] = test system: Mycobacterium tuberculosis; experiment: Antibacterial activity against Mycobacterium tuberculosis H37Ra ATCC 25177 after 7 days by two-fold serial dilution method; assay type: functional; conditions: H37Ra ATCC 25177, 168 h
[22] = test system: HeLa; experiment: Cytotoxicity against human HeLa cells after 24 hrs by LDH release assay; assay type: cell-based
In short: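 HeLa in DMEM + 10% FBS, 37 °C 5% CO2, at 70–80% confluence treated with 25, 50, 100 µM for 24 h; DMSO vehicle; Triton X-100 2% v/v max-LDH control, medium-only negative; supernatant with LDH reaction mix 30 min room temperature, stopped, absorbance 490 nm.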

[23] = Metal chelating activity assessed as soluble Cu2+-compound complex formation by UV-vis spectroscopic analysis; assay type: physicochemical
In short: (§2)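 UV-vis monitoring after adding 0.5 equivalents CuSO4 or ammonium iron(II) sulfate to stirred 10 mM ligand in DMSO; Cu stoichiometry from free ligand remaining after 2 h room-temperature stirring with varying CuSO4 in methanol, filtered, redissolved in DMSO, A440 against calibration curve.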

[24] = Metal chelating activity assessed as soluble Fe2+-compound complex formation by UV-vis spectroscopic analysis; assay type: physicochemical; in short: as §2

Compound: CCCCCCCCCC(=O)N[C@@H](Cc1c[nH]c2ccccc12)C(=O)N[C@@H](CC(N)=O)C(=O)N[C@@H](CC(=O)O)C(=O)N[C@@H]1C(=O)NCC(=O)N[C@@H](CCCN)C(=O)N[C@@H](CC(=O)O)C(=O)N[C@H](C)C(=O)N[C@@H](CC(=O)O)C(=O)NCC(=O)N[C@H](CO)C(=O)N[C@@H]([C@H](C)CC(=O)O)C(=O)N[C@@H](CC(=O)c2ccccc2N)C(=O)O[C@@H]1C [DAPTOMYCIN]
- MIC [1]: 3.13 µM (≈ 5.07 µg/mL)
- MIC [2]: 12.5 µM
- MBEC [3]: >2000 µM
- MBC [3]: 62.5 µM (≈ 101 µg/mL)
- MIC [4]: 12.5 µM (≈ 20.3 µg/mL)
- MIC [5]: 6.25 µM (≈ 10.1 µg/mL)
- MIC [6]: 6.25 µM (≈ 10.1 µg/mL)
- MBEC [7]: >2000 µM
- MBC [7]: 125 µM (≈ 203 µg/mL)
- MIC [8]: 6.25 µM
- MIC [9]: 18.8 µM (≈ 30.5 µg/mL)

Compound: Oc1c(Br)ccc2nc3ccccc3nc12
- MIC [10]: 1.7 µg/mL (≈ 6.18 µM)
- MIC [11]: 6.25 µM (≈ 1.72 µg/mL)

Compound: CO[C@H]1/C=C/O[C@@]2(C)Oc3c(C)c(O)c4c(O)c(c(/C=N/N5CCN(C)CC5)c(O)c4c3C2=O)NC(=O)/C(C)=C\C=C\[C@H](C)[C@H](O)[C@@H](C)[C@@H](O)[C@@H](C)[C@H](OC(C)=O)[C@@H]1C [RIFAMPIN]
- MBEC [3]: 46.9 µM
- MBC [3]: 2 µM (≈ 1.65 µg/mL)
- MBEC [12]: 15.6 µM
- MBC [12]: 3 µM (≈ 2.47 µg/mL)
- MIC [13]: 0.1 µM (≈ 0.0823 µg/mL)
- Ratio [14]: >23
- MIC [4]: 0.1 µM (≈ 0.0823 µg/mL)
- MIC [5]: 0.1 µM (≈ 0.0823 µg/mL)

Compound: CC(=O)NC[C@H]1CN(c2ccc(N3CCOCC3)c(F)c2)C(=O)O1 [LINEZOLID]
- MIC [1]: 12.5 µM (≈ 4.22 µg/mL)
- hemolysis at 1 h, 200 µM [15]: ≤ 1%
- MIC [13]: 3.13 µM (≈ 1.06 µg/mL)
- MIC [4]: 3.13 µM (≈ 1.06 µg/mL)
- MIC [6]: 6.25 µM (≈ 2.11 µg/mL)
- MBEC [7]: >2000 µM
- MBC [7]: 31.3 µM (≈ 10.6 µg/mL)
- MIC [16]: 3.13 µM (≈ 1.06 µg/mL)
- MIC [8]: 6.25 µM

Compound: CN(C)[C@@H]1C(O)=C(C(N)=O)C(=O)[C@@]2(O)C(O)=C3C(=O)c4c(O)cccc4[C@@](C)(O)[C@H]3C[C@@H]12 [TETRACYCLINE]
- MIC [2]: 1.56 µM
- MIC [6]: 1.17 µM (≈ 0.52 µg/mL)
- MIC [8]: 18.8 µM
- Ratio [17]: <2

Compound: Oc1ccc(Br)c2nc3cc(Cl)c(Cl)cc3nc12
- MIC [1]: 0.3 µM (≈ 0.103 µg/mL)
- solubility at 16 h [18]: 200 µM (≈ 68.8 µg/mL)
- MBEC [12]: 100 µM
- MBC [12]: 37.5 µM (≈ 12.9 µg/mL)
- hemolysis at 1 h, 200 µM [15]: 2.7%
- MBEC [19]: 25 µM
- MBC [19]: 100 µM (≈ 34.4 µg/mL)
- MIC [13]: 0.78 µM (≈ 0.268 µg/mL)
- MIC [4]: 1.56 µM (≈ 0.537 µg/mL)
- MIC [5]: 3.13 µM (≈ 1.08 µg/mL)
- MIC [6]: 0.78 µM (≈ 0.268 µg/mL)
- pKa [20]: 8.42
- MIC [21]: 3.13 µM (≈ 1.08 µg/mL)
- IC50 [22]: > 100 µM
- MIC [16]: 6.25 µM (≈ 2.15 µg/mL)
- MIC [9]: 1.17 µM (≈ 0.402 µg/mL)

Compound: Cc1ccc2c(Br)cc(Br)c(O)c2n1 [BROQUINALDOL]
- MIC [1]: 0.78 µM (≈ 0.247 µg/mL)
- Activity [23]: Active
- Activity [24]: Active
- MBEC [3]: 188 µM
- MBC [3]: 23.5 µM (≈ 7.45 µg/mL)
- MBEC [12]: 93.8 µM
- MBC [12]: 9.38 µM (≈ 2.97 µg/mL)
- MBEC [19]: 1.5 µM
- MBC [19]: 2 µM (≈ 0.634 µg/mL)
- MIC [4]: 0.3 µM (≈ 0.0951 µg/mL)
- MIC [5]: 0.78 µM (≈ 0.247 µg/mL)
- MIC [21]: 25 µM (≈ 7.92 µg/mL)
- IC50 [22]: > 100 µM
- MIC [16]: 2.35 µM (≈ 0.745 µg/mL)
- MIC [9]: 0.78 µM (≈ 0.247 µg/mL)
